Measured values taken from ChEMBL document CHEMBL1154522, “Aryl sulfamates are broad spectrum inactivators of sulfatases: effects on sulfatases from various sources” (Bioorg Med Chem Lett, 2009).

Key:
[1] = substrate: O=[N+]([O-])c1ccc(OS(=O)(=O)O)cc1; experiment: Activity at Pseudomonas aeruginosa recombinant arylsulfatase A expressed in Escherichia coli assessed per mg of protein
Summary of the method: (§1)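 Hydrolysis of potassium 4-nitrophenyl sulfate followed by release of 4-nitrophenol; Vmax is expressed per mg protein and Km in mM; Vmax/Km is derived from these.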

[2] = substrate: O=[N+]([O-])c1ccc(OS(=O)(=O)O)cc1; experiment: Activity at Pseudomonas aeruginosa recombinant arylsulfatase A expressed in Escherichia coli; summary of the method: as §1

B1: Arylsulfatase (Pseudomonas aeruginosa (strain ATCC 15692 / PAO1 / 1C / PRS 101 / LMG12228)), P51691 (protein)
chain: MSKRPNFLVIVADDLGFSDIGAFGGEIATPNLDALAIAGLRLTDFHTASTCSPTRSMLLTGTDHHIAGIGTMAEALTPELEGKPGYEGHLNERVVALPELLREAGYQTLMAGKWHLGLKPEQTPHARGFERSFSLLPGAANHYGFEPPYDESTPRILKGTPALYVEDERYLDTLPEGFYSSDAFGDKLLQYLKERDQSRPFFAYLPFSAPHWPLQAPREIVEKYRGRYDAGPEALRQERLARLKELGLVEADVEAHPVLALTREWEALEDEERAKSARAMEVYAAMVERMDWNIGRVVDYLRRQGELDNTFVLFMSDNGAEGALLEAFPKFGPDLLGFLDRHYDNSLENIGRANSYVWYGPRWAQAATAPSRLYKAFTTQGGIRVPALVRYPRLSRQGAISHAFATVMDVTPTLLDLAGVRHPGKRWRGREIAEPRGRSWLGWLSGETEAAHDENTVTGWELFGMRAIRQGDWKAVYLPAPVGPATWQLYDLARDPGEIHDLADSQPGKLAELIEHWKRYVSETGVVEGASPFLVR
B1 showed a Vmax [1] of 6.1 mmol/min/mg and a Km [2] of 0.77 µM.
